Yeast life ext = compounds extending yeast replicative lifespan, primary screen, S. cerevisiae, OD615. S. cerevisiae growth with nicotinamide; deaD strain in restrictive glucose medium. actives 0.68% (n = 130,000). inhibition of the nicotinamide effect, % at 10 µM;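 active = inhibition above a set limit, placed 3 SD over the median of all compounds, cut at about 26% in these data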;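 also: 0% = nicotinamide-treated wells and 100% = cells grown without nicotinamide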
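Measured by: optical density (absorbance) at 615 nm; System: modified budding yeast, DeaD strain; Medium: restrictive CSMM-D dextrose medium; Timing: 4 h preincubation then 48 h treatment at 30 °C.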
Rad51 HR inh = human RAD51 strand exchange inhibitors, primary screen, biochemical, fluorescence | DNA repair protein RAD51 homolog 1 (Homo sapiens), Q06609 | hRad51 DNA strand exchange, fluorescence dequenching | inhibition, % at 10 µM | actives 0.085% (n = 200,000) | AID 1385, 2008;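 active = inhibition above 40% at the single screening dose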;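 also: 0% = DMSO control wells and 100% = blanks with heterologous ssDNA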
Target sequence (Q06609 whole entry, looked up): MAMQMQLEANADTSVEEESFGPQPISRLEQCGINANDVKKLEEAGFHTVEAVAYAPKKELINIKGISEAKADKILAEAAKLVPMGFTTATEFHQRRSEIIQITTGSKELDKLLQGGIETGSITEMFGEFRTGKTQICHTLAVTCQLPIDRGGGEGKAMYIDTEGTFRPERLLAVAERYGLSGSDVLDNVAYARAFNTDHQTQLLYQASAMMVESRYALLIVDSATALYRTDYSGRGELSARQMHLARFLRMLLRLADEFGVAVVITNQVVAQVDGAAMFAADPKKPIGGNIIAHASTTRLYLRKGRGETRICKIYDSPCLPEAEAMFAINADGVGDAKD
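Assay system: Human Rad51 nucleoprotein filaments preassembled on unlabelled ssDNA | Reagent: Donor/quencher-labelled 47-bp dsDNA substrate | Doses: One concentration, 10 µM final | Times: 37 °C 15-min filament assembly, 30-min compound preincubation, 15-min exchange | Technique: Fluorescein emission 520 nm, excitation 485 nm | Benchmarks: Plate control and blank wells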
Yeast growth inh = growth inhibitors of yeast BB579 in restrictive medium, primary screen, yeast lifespan-shortening project, S. cerevisiae. actives 0.51% (n = 140,000). OD615, 48 h. inhibition, % at 10 µM. AID 804, 2007;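 active = inhibition above a set limit, 3 SD over the mean compound inhibition, cut at about 44% in these data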
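Assay system – yeast BB579 (DeaD) · Dosing – single compound dose of 10 µM, 0.25% DMSO final · Detection – OD615 turbidity measurement · Buffer or medium – CSMM-D restrictive synthetic medium containing dextrose (glucose) · Benchmarks – positive control amphotericin B 10 µg/mL · Incubation – 48 h exposure, 30 °C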
Efa HMGR inh = inhibitors of E. faecalis class II HMGR, primary screen, biochemical, Enterococcus faecalis | actives 0.41% (n = 190,000) | AID 1066, 2008 | inhibition, % at 10 µM | HMG-CoA reductase (Enterococcus faecalis, mvaE) | purified E. faecalis HMGR, NADPH absorbance 340 nm kinetic;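 active = inhibition above a set limit, the median over all tested compounds plus 3 SD, cut at about 9.5% in these data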;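 also: enzyme runs in reverse so mevalonate oxidation gives rising NADPH absorbance; 0% = complete reaction with DMSO and 100% = background rate lacking mevalonate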
Measles CPE = compounds protecting cells from measles virus cytopathic effect, primary screen, measles RdRp inhibitor project, single point, MLSMR library, absorbance; AID 841, 2007; actives 1.5% (n = 140,000); protection (pct of control), % at 4 µM; Measles virus-infected cells, CPE protection; in the data active = protection mostly above about 24%, no sharp cut-off; inactive = mostly below about 26%
Arbovirus inh = antivirals against arbovirus infection, primary screen, cell-based, full library, 10K replicate subset | arbovirus infection cell-based antiviral screen | inhibition, % at 10 µM | actives 0.37% (n = 200,000); in the data active = inhibition above about 30%
* hit, by the source's call; x = no result given. Rows were chosen to be rich in hits. Some 2.4% of all compounds tested hit in one or more screens of this group.

SMILES	Yeast life ext	Rad51 HR inh	Yeast growth inh	Efa HMGR inh	Measles CPE	Arbovirus inh
CC(C)=NOc1nc(N2CCOCC2)nc(N2CCOCC2)n1	x	18.3	x	x	x	x
CCN(CC)N=Nc1[nH]nc2nc(C)cc(C)c12	-25.3	-5.7	78.5*	3.1	4.5	-4.1
Nn1nnc2ccccc21	x	2.1	x	x	x	x
CCCC12CN3CC(C)(CN(C1)C3c1ccco1)C2=O (configuration not stated)	x	-14.2	x	-2.5	x	1.0
CCNc1nc(NC(C)CC)nc(ON=C(C)C)n1 (configuration not stated)	x	-2.2	x	-8.7	x	11.2
CCCCCCCC(=O)N/N=C(/C)c1c(O)cc(C)oc1=O	40.2*	-6.7	-13.0	-5.0	6.3	-23.1
CNc1nc(C)c(C(=O)c2ccc(Cl)cc2)s1	-17.1	-4.8	1.9	-6.0	14.2	1.2
COC(=O)N/N=C/c1cn(Cc2ccccc2Cl)c2ccccc12	-2.6	5.9	-9.3	-2.3	10.7	1.6
CC(C)(C)SCCNC(=O)Nc1ccccc1	-2.7	-1.6	-20.4	-5.0	34.8*	-0.6
Cc1ccc(S(=O)(=O)Nc2cccc(NC(=O)CN3CCCCC3)c2)cc1	-4.8	-1.8	-24.9	-2.7	63.2*	7.1
CC(C)c1cc[n+](-c2nc([O-])sc2C=O)cc1	30.8*	1.3	-18.1	2.5	21.1	7.5
Nc1c2c(nc3ccc(Br)cc13)N(Cc1ccccc1)CC2	15.6	x	-8.0	-5.4	27.9*	8.1
CC(=O)Nc1nc(-c2ccc3c(c2)CCN3S(C)(=O)=O)cs1	x	-4.5	x	-0.7	x	-2.8
Cc1cccc(C(=O)NC(=S)N2CCc3ccccc3C2)c1	3.2	x	-66.4	-5.6	17.2	-4.8
COC(=O)c1ccc(OCC(=O)Nc2ccsc2C(=O)OC)cc1	x	11.1	x	11.9*	x	-10.4
CC(C)(C)n1nc2c(c1NC(=O)c1ccc(S(=O)(=O)N3CCCCC3)cc1)CS(=O)C2 (configuration not stated)	-14.6	2.9	23.1	-1.1	43.8*	-0.6
CCOC(=O)c1c(NC(=O)C2COc3ccccc3O2)sc(C(C)=O)c1C (configuration not stated)	-8.5	-7.9	-32.4	-6.0	36.6	2.5

Bioassay records: PubChem, several laboratories
